Measured values pooled from the literature.
Protocols differ between the studies behind these lines.
Target: Serine/threonine-protein kinase PAK 5 (PAK5, Homo sapiens, UniProt Q9P286)

SMILES	test	conditions	quantity	value
Nc1ncc(-c2nc(N3CCOCC3)nc(N3CCOCC3)n2)c(C(F)F)n1	binding, competition with immobilised ligand	10 µM	remaining binding	52%
C#Cc1n[nH]c2c(-c3cn(C(C)c4ccccn4)c(=O)[nH]c3=O)cc(F)cc12 (stereo not shown)	enzyme activity, inhibitor	1 µM	inhibition	-3.8%
Cn1cc(-c2cccc(N3CCc4c(sc5c4CC(C)(C)C5)C3=O)c2CO)cc(Nc2ccncn2)c1=O	enzyme activity, inhibitor	1 µM	inhibition	4%
COc1ncccc1-c1cnn2ccc(N3CCN(C(=O)OC(C)C)CC3)nc12	binding, competition with immobilised ligand	1 µM	remaining binding	100%
Cn1cc(-c2cc(F)cc(N3CCn4c(cc5c4CCCC5)C3=O)c2CO)cc(Nc2ccc(N3CCN(C4COC4)CC3)cn2)c1=O	enzyme activity, inhibitor	0.1 µM	inhibition	10%
N#CC1(c2ccccn2)CCN(Cc2cc(C(=O)O)c(=O)n3ccccc23)CC1	cell-free assay, competition with immobilised ligand	1 µM	remaining binding	96%
Cc1nn(C)cc1-c1nc2c(N3CCN(Cc4ccc(Cl)cc4)CC3)c(Cl)cnc2[nH]1	binding, competition with immobilised ligand	1 µM	remaining binding	83%
Cn1cncc1[C@@](O)(COc1ccc(C#N)cc1-c1ccc(OC(F)(F)F)cc1)c1ccc(C#N)cc1	cell-free assay, competition with immobilised ligand	1 µM	remaining binding	100%
O=c1[nH]c2ccccc2n1C1CCN(Cc2ccc(-c3[nH]c4cc5ncnc5cc4nc3-c3ccccc3)cc2)CC1	cell-free assay	0.5 µM	remaining signal	110%
COc1cc(Nc2ncc(F)c(Nc3ccc4c(n3)NC(=O)C(C)(C)O4)n2)cc(OC)c1OC	binding	10 µM	inhibition	100%
